This passage reports IC50 results from ChEMBL document CHEMBL3352404, “Lower homologues of ahpatinin, aspartic protease inhibitors, from a marine Streptomyces sp” (J Nat Prod, 2014).

Starred links: 1 amine or outer side, 2 acyl side, 3 side chain; linkers in the order of their positions; H or OH if unused. Non-standard residues stand in square brackets, D forms with d. Residues, ends and D or L forms follow the SMILES beside them. *: point of attachment. Ahppa(3S,4S) = O=C(C[C@H](O)[C@H](Cc1ccccc1)N[*:1])[*:2]; Sta = CC(C)C[C@H](N)[C@@H](O)CC(=O)O; Isobutyryl = CC(C)C(=O)*; Propionyl = CCC(=O)*

The nature of assay [1]: Inhibition of porcine gastric mucosa pepsin using MOCAc-Ala-Pro-Ala-Lys-Phe-Phe-Arg-Leu-Lys (Dnp)-NH2 as substrate after 20 mins by fluorescence assay. Details: species or system Sus scrofa. A digest of the protocol:
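Test solution in MeOH was diluted into 0.1 M ammonium formate buffer pH 3.0. Pepsin solution (1 μg/mL in the buffer) was added, then 10 μM fluorogenic substrate solution (pre-mixing level). The mixture was incubated 30 °C for 20 min. Released MOCAc-Ala-Pro-Ala-Lys-Phe was read by fluorescence, excitation 328 nm, emission 393 nm.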

In a further assay the target is Cathepsin B (Bos taurus, UniProt P07688). Description: Inhibition of bovine spleen cathepsin B using Z-Arg-Arg-AMC as substrate after 30 mins by fluorescence assay. The essentials: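 Enzyme stock 1 unit/mL in 50 mM MES pH 6.0 with 0.1% Brij-35, diluted 100-fold in the same buffer before use. Test sample was mixed with diluted enzyme and 25 μM Z-Arg-Arg-AMC (substrate solution in DMSO, pre-mixing level) and incubated 37 °C for 30 min. Released AMC was read by fluorescence, excitation 345 nm, emission 440 nm.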

A word on the IC50: it is the concentration at which inhibition is half-maximal. On to `CC(=O)N[C@H](C(=O)N[C@H](C(=O)N[C@@H](CC(C)C)[C@@H](O)CC(=O)N[C@@H](C)C(=O)N[C@@H](Cc1ccccc1)[C@@H](O)CC(=O)O)C(C)C)C(C)C` (Ac-VV[Sta]A-{Ahppa(3S,4S)}), for which the figures for the 50% inhibitory concentration (IC50) (in assay [1]; at Cathepsin B) were 0.011 µM and 15 µM, respectively. Regarding `CC(C)C[C@H](NC(=O)[C@@H](NC(=O)[C@@H](NC(=O)C(C)C)C(C)C)C(C)C)[C@@H](O)CC(=O)N[C@@H](C)C(=O)N[C@@H](Cc1ccccc1)[C@@H](O)CC(=O)O` (Isobutyryl-VV[Sta]A-{Ahppa(3S,4S)}), inhibition against Cathepsin B was half-maximal at 26 µM (IC50). Same read-out and setting: then `CC(C)C[C@H](NC(=O)[C@H](C)NC(=O)C[C@H](O)[C@H](CC(C)C)NC(=O)[C@@H](NC(=O)[C@@H](NC(=O)C(C)C)C(C)C)C(C)C)[C@@H](O)CC(=O)O` (Isobutyryl-VV[Sta]A[Sta]-OH), with 29 µM. For `CCC(=O)N[C@H](C(=O)N[C@H](C(=O)N[C@@H](CC(C)C)[C@@H](O)CC(=O)N[C@@H](C)C(=O)N[C@@H](Cc1ccccc1)[C@@H](O)CC(=O)O)C(C)C)C(C)C` (Propionyl-VV[Sta]A-{Ahppa(3S,4S)}), the half-inhibitory concentration (IC50) stood at 0.05 µM in assay [1] and 25 µM on Cathepsin B. The corresponding values for `CCC(=O)N[C@H](C(=O)N[C@H](C(=O)N[C@@H](CC(C)C)[C@@H](O)CC(=O)N[C@@H](C)C(=O)N[C@@H](CC(C)C)[C@@H](O)CC(=O)O)C(C)C)C(C)C` (Propionyl-VV[Sta]A[Sta]-OH) are 0.018 µM and 10 µM. The matching figures for `CC(=O)N[C@H](C(=O)N[C@H](C(=O)N[C@@H](CC(C)C)[C@@H](O)CC(=O)N[C@@H](C)C(=O)N[C@@H](CC(C)C)[C@@H](O)CC(=O)O)C(C)C)C(C)C` [ACETYLPEPSTATIN]: 0.011 µM and 17 µM.
